Assay results reported in ChEMBL document CHEMBL1143438, “N-Glycine-sulfonamides as potent dual orexin 1/orexin 2 receptor antagonists” (Bioorg Med Chem Lett, 2008).
Calls of active or inactive are those of the source. The calls are words filed in the database; no cut-off is given here.

Columns and labels:
[1] = biological target: T1, Orexin/Hypocretin receptor type 1 (Homo sapiens, UniProt O43613); assay: Inhibition of human OX1 receptor expressed in CHO cells assessed as […] calcium mobilization by FLIPR assay; format: functional, cell-based
T1 sequence (O43613 whole entry): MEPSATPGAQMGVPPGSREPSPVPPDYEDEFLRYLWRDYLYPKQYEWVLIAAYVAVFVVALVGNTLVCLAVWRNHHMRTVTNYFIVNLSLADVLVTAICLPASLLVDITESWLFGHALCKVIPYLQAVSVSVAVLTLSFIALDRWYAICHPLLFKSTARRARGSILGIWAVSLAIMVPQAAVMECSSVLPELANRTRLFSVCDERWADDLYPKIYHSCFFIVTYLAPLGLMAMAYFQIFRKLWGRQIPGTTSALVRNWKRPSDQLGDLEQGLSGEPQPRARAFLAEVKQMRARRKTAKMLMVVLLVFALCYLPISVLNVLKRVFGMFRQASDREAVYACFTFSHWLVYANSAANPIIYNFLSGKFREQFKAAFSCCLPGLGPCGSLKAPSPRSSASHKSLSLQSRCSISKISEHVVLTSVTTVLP
How it was run: (§1)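 CHO cells expressing human OX1 or OX2 receptor, loaded with fluo-3 AM at 37 °C in 5% CO2, then washed. Antagonist added at varying concentrations before orexin A; intracellular Ca2+ rise read as fluorescence change by FLIPR. IC50 taken as concentration inhibiting 50% of agonist response.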

Orexin receptor type 2 = biological target: T2, Orexin receptor type 2 (Homo sapiens, UniProt O43614); assay: Inhibition of human OX2 receptor expressed in CHO cells assessed as […] calcium mobilization by FLIPR assay; format: functional, cell-based; how it was run: as §1
T2 sequence (O43614 whole entry): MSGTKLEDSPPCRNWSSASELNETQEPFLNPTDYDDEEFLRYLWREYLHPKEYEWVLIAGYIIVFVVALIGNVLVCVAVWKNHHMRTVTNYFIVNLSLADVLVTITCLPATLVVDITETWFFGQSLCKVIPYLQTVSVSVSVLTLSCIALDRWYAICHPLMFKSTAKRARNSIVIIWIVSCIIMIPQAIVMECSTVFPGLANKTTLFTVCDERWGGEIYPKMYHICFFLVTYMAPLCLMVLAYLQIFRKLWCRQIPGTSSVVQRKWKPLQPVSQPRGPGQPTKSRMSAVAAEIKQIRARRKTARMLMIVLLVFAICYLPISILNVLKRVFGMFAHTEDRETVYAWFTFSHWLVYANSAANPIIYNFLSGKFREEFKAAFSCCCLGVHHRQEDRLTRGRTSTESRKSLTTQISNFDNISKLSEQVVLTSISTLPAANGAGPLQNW

[2] = AUC in Wistar rat at 10 mg/kg, po; format: ADME, organism-based; design: dose 10 mg/kg, route oral; conditions: plasma
How it was run: (§2)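 Oral dosing of male Wistar rats at 10 mg/kg formulated in 100% PEG-400, three animals. Serial blood collected into Na-EDTA at various times, spun to plasma. Cmax (ng/mL), Tmax (h), AUC (ng h/mL) from plasma concentration–time curve; F as percent of dose.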

[3] = Volume of distribution at steady state in Wistar rat at 1 mg/kg, iv; format: ADME, organism-based; design: dose 1 mg/kg, route intravenous; conditions: in vivo, read-out: Vdss
How it was run: (§3)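 Male Wistar rats on 12-h light/dark cycle; single iv dose 1 mg/kg in 5%/95% (v/v) DMSO : 30/70 hydroxypropyl-β-cyclodextrin/sterile water; one or two animals. Serial blood drawn into Na-EDTA tubes at various time-points, centrifuged to plasma; parameters (clearance mL/min kg, Vss L/kg) derived from plasma concentration–time profiles.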

[4] = AUC in Wistar rat at 1 mg/kg, iv; format: ADME, organism-based; design: dose 1 mg/kg, route intravenous; conditions: plasma; how it was run: as §3
[5] = Oral bioavailability in Wistar rat at 10 mg/kg; format: ADME, organism-based; conditions: in vivo; how it was run: as §2
[6] = Half life in Wistar rat at 1 mg/kg, iv; format: ADME, organism-based; design: dose 1 mg/kg, route intravenous; conditions: in vivo; how it was run: as §3
[7] = Tmax in Wistar rat at 10 mg/kg, po; format: ADME, organism-based; design: dose 10 mg/kg, route oral; conditions: in vivo; how it was run: as §2
[8] = Cmax in Wistar rat at 10 mg/kg, po; format: ADME, organism-based; design: dose 10 mg/kg, route oral; conditions: in vivo; how it was run: as §2
[9] = Clearance in Wistar rat plasma at 1 mg/kg, iv; format: ADME, organism-based; design: dose 1 mg/kg, route intravenous; how it was run: as §3
Rattus norvegicus [10] = assay: Drug level in Wistar rat brain at 100 mg/kg, po; format: ADME, organism-based; design: dose 100 mg/kg, route oral; conditions: in vivo
How it was run: (§4)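 Male Wistar rats given 100 mg/kg po; plasma, CSF and brain sampled 1 and 3 h post-dose from same animal (±5 min). Blood from vena cava caudalis into EDTA; CSF from cisterna magna avoiding blood; brain taken after cardiac perfusion with 10 mL 0.9% NaCl, homogenized in 1 volume cold phosphate buffer pH 7.4; total brain concentration in ng/g.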

Rattus norvegicus [11] = assay: Effect on behavioral activity in Wistar rat assessed as increase in time spent on rapid eye movement sleep at 300 mg/kg, po after 12 hrs; format: functional
How it was run: (§5)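 Freely moving adult male Wistar rats with radiotelemetric probes recording EEG, EMG, locomotor activity and body temperature in home cage; oral dosing in 100% PEG-400 at start of dark phase (100, 300 mg/kg). Home cage activity, active wake, non-REM and REM time integrated over 12-h night. Groups of 7–8, crossover, ≥4-day washout; mean ± SEM, one-way ANOVA with Bonferroni post hoc.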

Rattus norvegicus [12] = assay: Effect on behavioral activity in po dosed Wistar rat assessed as increase in time spent on rapid eye movement sleep after 12 hrs in dark; format: functional, organism-based; how it was run: as §5
Rattus norvegicus [13] = assay: Effect on behavioral activity in po dosed Wistar rat assessed as change in time spent active wake in dark; format: functional, organism-based; how it was run: as §5
Rattus norvegicus [14] = assay: Effect on behavioral activity in po dosed Wistar rat assessed as change in time spent on non-rapid eye movement sleep in dark; format: functional, organism-based; how it was run: as §5
[15] = Drug level in Wistar rat brain at 100 mg/kg, po after 3 hrs; format: ADME, organism-based; design: dose 100 mg/kg, route oral; conditions: read-out: Drug uptake; how it was run: as §4
Rattus norvegicus [16] = assay: Effect on behavioral activity in Wistar rat assessed as increase in time spent on non-rapid eye movement sleep at 300 mg/kg, po after 12 hrs; format: functional; how it was run: as §5
Rattus norvegicus [17] = assay: Effect on behavioral activity in po dosed Wistar rat assessed as change in time spent on rapid eye movement sleep in dark; format: functional, organism-based; how it was run: as §5
Rattus norvegicus [18] = assay: Effect on behavioral activity in po dosed Wistar rat assessed as increase in time spent on non-rapid eye movement sleep after 12 hrs in dark; format: functional, organism-based; how it was run: as §5
Rattus norvegicus [19] = assay: Effect on behavioral activity in po dosed Wistar rat assessed as decrease in home cage activity in dark; format: functional, organism-based; how it was run: as §5

In the case of `CCN(CC)C(=O)CN(c1ccc(C)cc1)S(=O)(=O)c1ccc(C)cc1`, the IC50 [1] is reported as > 10000 nM and the IC50 (Orexin receptor type 2) is reported as 232 nM.

In the case of `CCN(CC)C(=O)CN(c1ccc(C)cc1)S(=O)(=O)c1ccc(OC)cc1`, the IC50 [1] is reported as > 10000 nM and the IC50 (Orexin receptor type 2) is reported as 661 nM.

`CCN(CC)C(=O)CN(c1cc(N(C)CC)ccc1Cl)S(=O)(=O)c1ccc(OC)c(OC)c1` gave an IC50 [1] of 1370 nM and an IC50 (Orexin receptor type 2) of 433 nM.

In the case of `CCN(CC)C(=O)CN(c1cccc(N(C)C)c1C#N)S(=O)(=O)c1ccc(OC)c(OC)c1`, the IC50 [1] is reported as > 10000 nM and the IC50 (Orexin receptor type 2) is reported as 110 nM.

Compound `CCN(CC)C(=O)CN(c1cc(N2CCCC2)ccc1Cl)S(=O)(=O)c1ccc(OC)c(OC)c1` has an IC50 [1] of 2530 nM and an IC50 (Orexin receptor type 2) of 1610 nM.

For `CCN(CC)C(=O)CN(c1cc(N(CC)CC)ccc1Cl)S(=O)(=O)c1ccc(OC)c(OC)c1`, the IC50 [1] was > 10000 nM and the IC50 (Orexin receptor type 2) was 2410 nM.

`CCN(CC)C(=O)CN(c1cc(C(F)(F)F)ccc1Cl)S(=O)(=O)c1ccc(OC)c(OC)c1` showed an IC50 [1] of 2490 nM and an IC50 (Orexin receptor type 2) of 48 nM.

For `CCN(C(=O)CN(c1cc(N(C)C)ccc1Cl)S(=O)(=O)c1ccc(OC)c(OC)c1)c1ccn(C)n1`, the AUC [2] was 5660 ng·h/mL, the Vd [3] was 1 L/kg and the IC50 [1] was 12 nM. For the same compound, the AUC [4] was 1230 ng·h/mL, the bioavailability [5] was 46% and the half-life [6] was 54 min. It also gave an IC50 (Orexin receptor type 2) of 7 nM, a Tmax [7] of 240 min and a Cmax [8] of 858 ng/mL. For the same compound, the clearance [9] was 14 mL/min/kg.

With `CCN(CC)C(=O)CN(c1ccc(Cl)c(N(C)C)c1)S(=O)(=O)c1ccc(OC)c(OC)c1` the IC50 [1] was > 10000 nM and the IC50 (Orexin receptor type 2) was 789 nM.

In the case of `CCN(CC)C(=O)CN(c1cc(C#N)ccc1Cl)S(=O)(=O)c1ccc(OC)c(OC)c1`, the IC50 [1] is reported as > 10000 nM and the IC50 (Orexin receptor type 2) is reported as 463 nM.

In the case of `CCN(CC)C(=O)CN(c1ccc(C)cc1)S(=O)(=O)c1cccc(C)c1`, the IC50 [1] is reported as > 10000 nM and the IC50 (Orexin receptor type 2) is reported as 60 nM.

`CCN(CC)C(=O)CN(c1cc(C(C)C)ccc1Cl)S(=O)(=O)c1ccc(OC)c(OC)c1` gave an IC50 [1] of 888 nM and an IC50 (Orexin receptor type 2) of 90 nM.

In the case of `CCN(CC)C(=O)CN(c1ccc(C)cc1)S(=O)(=O)c1ccccc1F`, the IC50 [1] is reported as > 10000 nM and the IC50 (Orexin receptor type 2) is reported as 3370 nM.

With `CCN(CC)C(=O)CN(c1cc(N(C)C)ccc1OC)S(=O)(=O)c1ccc(OC)c(OC)c1` the IC50 [1] was > 10000 nM and the IC50 (Orexin receptor type 2) was 239 nM.

With `CCN(C(=O)CN(c1cc(N(C)C)ccc1Cl)S(=O)(=O)c1ccc(OC)c(OC)c1)c1cnc(C)cn1` the AUC [2] was 3860 ng·h/mL, the Vd [3] was 1.5 L/kg and the IC50 [1] was 5 nM. The AUC [4] was 1290 ng·h/mL, the bioavailability [5] was 30% and the half-life [6] was 90 min. For the same compound, the IC50 (Orexin receptor type 2) was 3 nM, the Drug uptake (Rattus norvegicus [10]) was 10 ng/g and the Tmax [7] was 60 min. For the same compound, the Cmax [8] was 754 ng/mL and the clearance [9] was 13 mL/min/kg.

With `CCN(C(=O)CN(c1cc(N(C)C)ccc1Cl)S(=O)(=O)c1ccc(OC)c(OC)c1)c1cccc(C)n1` the AUC [2] was 2290 ng·h/mL, the Vd [3] was 1.7 L/kg and the IC50 [1] was 17 nM. For the same compound, the Activity (Rattus norvegicus [11]) was 17%, the Activity (Rattus norvegicus [12]) was “Dose-dependent effect” and the AUC [4] was 434 ng·h/mL. The bioavailability [5] was 35%, the half-life [6] was 30 min and the Activity (Rattus norvegicus [13]) was “Active”. For the same compound, the Activity (Rattus norvegicus [14]) was “Active”, the IC50 (Orexin receptor type 2) was 5 nM and the concentration at 3 h [15] was 66 ng/g. The Drug uptake (Rattus norvegicus [10]) was 10 ng/g, the Tmax [7] was 30 min and the Activity (Rattus norvegicus [16]) was 83%. For the same compound, the Activity (Rattus norvegicus [17]) was “Active”, the Cmax [8] was 582 ng/mL and the Activity (Rattus norvegicus [18]) was “Dose-dependent effect”. For the same compound, the Activity (Rattus norvegicus [19]) was “Dose-dependent effect” and the clearance [9] was 38 mL/min/kg.

In the case of `CCN(C(=O)CN(c1cc2c(C)nsc2cc1Cl)S(=O)(=O)c1ccc(OC)c(OC)c1)c1ccccn1`, the AUC [2] is reported as 34 ng·h/mL, the Vd [3] is reported as 1 L/kg and the IC50 [1] is reported as 8 nM. For the same compound, the AUC [4] was 327 ng·h/mL, the bioavailability [5] was 1% and the half-life [6] was 36 min. The IC50 (Orexin receptor type 2) was 5 nM, the Tmax [7] was 30 min and the Cmax [8] was 41 ng/mL. It also gave a clearance [9] of 51 mL/min/kg.

`CCN(CC)C(=O)CN(c1cc(-n2cccc2)ccc1Cl)S(=O)(=O)c1ccc(OC)c(OC)c1` showed an IC50 [1] of 1710 nM and an IC50 (Orexin receptor type 2) of 1160 nM.
